Type in all cases: cell-based
Common to all, as to details: pre-treated 1 h, MSU 500 μg/ml 12 h

In one test the test system is NLRP3 inflammasome. The test is described as follows: Western blot of NLRP3, ASC and Caspase-1 p20 in MSU-treated THP-1 cells. In short, it runs like this:
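THP-1 cells (PMA-differentiated, pre-treated 1 h, MSU 500 μg/ml 12 h) were lysed in RIPA buffer. Lysates were resolved by 8–12% SDS-PAGE and transferred to PVDF. After blocking, membranes took primary antibodies overnight at 4 °C, three TBST washes and HRP secondary antibodies for 2 h, with ECL detection. n = 4 per group; mean ± SD; one-way ANOVA/Tukey.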
On the technique in general: A western blot detects proteins with antibodies after separation by electrophoresis.

Test [1] concerns MSU-treated THP-1 cells. Nature of the test: IL-1β in culture supernatants of MSU-treated THP-1 cells. In short, it runs like this:
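PMA-differentiated THP-1 cells (ATCC) were pre-treated 1 h with the test compound or a reference P2Y14R antagonist, then stimulated with MSU (500 μg/ml) for 12 h. IL-1β in collected culture supernatants was measured by ELISA kit. n = 4 per group; mean ± SD; one-way ANOVA with Tukey test, p < 0.05.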

The subject of test [2] is MSU-treated THP-1 cells. Nature of the test: cAMP levels in MSU-treated THP-1 cells.

Regarding `O=C(O)c1cc(-c2ccc(C3CCNCC3)cc2)c2ccc(-c3ccc(C(F)(F)F)cc3)cc2c1` [PPTN], the “effect on MSU-increased protein expressions of NLRP3, ASC and Caspase-1 p20” value in the test with NLRP3 inflammasome is given as “reversed”. In addition, the “effect on IL-1β release into the supernatant” value in the test with MSU-treated THP-1 cells [1] is reported as “apparently inhibited the release of IL-1β”. For the same molecule, the “effect on MSU-induced decrease of cAMP concentrations” value in the test with MSU-treated THP-1 cells [2] is recorded as “reversed”.

The record behind these values is PMC7037572 (Journal of Advanced Research, 2020).
